One series deals with rhinovirus A21. In words: Antiviral activity against Human rhinovirus A21 infected in human H1HeLa cells assessed as protection against virus induced cytopathic effect after 3 days by MTT assay. The series is classed as functional, cell-based. Particulars: Rhinovirus A, H1-HeLa, 72 h. Put shortly:
(§1)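 CPE-reduction assay in H1HeLa cells plated 2 d before. Equal volumes of virus and compound were added and held at 33 °C for 3 d under CO2. Supernatant was removed, then MTT was added for 1 h at 37 °C. Formazan was dissolved and read at 540 nm against a 690 nm reference. Survival was scaled between uninfected untreated wells (100%) and virus-only wells (0%); mean ± SD, three experiments.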

A short description of series [1]: Selectivity index, ratio of CC50 for human H1HeLa cells to EC50 for Human rhinovirus A71 infected in human H1HeLa cells. The series is classed as toxicity, cell-based. The conditions noted are these: read-out: Ratio CC50/EC50. Put shortly:
(§2)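 H1HeLa cells plated 2 d ahead; virus plus compound (equal volumes) incubated 33 °C, 3 d, CO2. MTT 1 h at 37 °C, A540/A690. Survival scaled between uninfected untreated (100%) and virus-only (0%) wells to give EC50. CC50 = 50% cell death by MTT in H1HeLa. SI = CC50/EC50; at least three independent experiments.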

A short description of series [2]: Antiviral activity against Human rhinovirus A71 infected in human H1HeLa cells assessed as protection against virus induced cytopathic effect after 3 days by MTT assay. In kind it is functional, cell-based. The conditions noted are these: Rhinovirus A, H1-HeLa, 72 h. Put shortly: as §1
Series [3] can be described thus: Cytotoxicity aganist human HeLa cells assessed as decrease in cell viability after 2 days by MTT assay. In kind it is cell-based.
Series [4] in a line: Selectivity index, ratio of CC50 for human H1HeLa cells to EC50 for Human rhinovirus A21 infected in human H1HeLa cells. In kind it is toxicity, cell-based. The conditions noted are these: read-out: Ratio CC50/EC50. The gist of the method: as §2
Series [5] can be described thus: Selectivity index, ratio of CC50 for human H1HeLa cells to EC50 for Human rhinovirus B14 infected in human H1HeLa cells. In kind it is toxicity, cell-based. The conditions noted are these: read-out: Ratio CC50/EC50. The gist of the method: as §2
Series [6] can be described thus: Cytotoxicity against human H1HeLa cells assessed as decrease in cell viability after 3 days by MTT assay. The series is classed as cell-based, H1-HeLa.
The next series relates to Poliovirus 3. In words: Antiviral activity against Human poliovirus 3 infected in human HeLa cells assessed as protection against virus induced cytopathic effect after 2 days by MTT assay. In kind it is functional, cell-based. The conditions noted are these: Enterovirus C, 48 h. Put shortly: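 HeLa cells; MTT-based CPE reduction. Virus and compound added in equal volumes, incubated 37 °C for 2 d in CO2. Supernatant removed, MTT 1 h at 37 °C, formazan dissolved, absorbance 540 nm (690 nm reference). Uninfected untreated wells = 100% survival, virus-only = 0%. EC50 = 50% inhibition; means ± SD, three experiments.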
A general note: Damage to the host cells serves as the signal in cytopathic effect assays.

The test system of the next series is rhinovirus B14. In words: Antiviral activity against Human rhinovirus B14 infected in human H1HeLa cells assessed as protection against virus induced cytopathic effect after 3 days by MTT assay. The series is classed as functional, cell-based. The conditions noted are these: Rhinovirus B, H1-HeLa, 72 h.
Series [7] can be described thus: Selectivity index, ratio of CC50 for human HeLa cells to EC50 for human poliovirus 3 infected in human HeLa cells. Particulars: read-out: Ratio CC50/EC50. The series is classed as toxicity, cell-based. The gist of the method:
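SI = CC50/EC50 in HeLa cells. CC50 = 50% cell death by MTT. EC50 = 50% inhibition of PV3 CPE by MTT after 2 d at 37 °C, survival scaled to uninfected (100%) and virus-only (0%) wells. At least three independent experiments.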

pEC50: −log10 of the molar value. A value given as a limit tells only on which side of the number the result lay.

In the case of `CCOC(=O)c1sc2cc(Oc3ccnc(C(=O)NC)c3)ccc2c1CC`, the pEC50 in the series on rhinovirus A21 was 6.68; in [2], 5.89; in the series with Poliovirus 3 it was below 4.78; in the series with rhinovirus B14, 4.87. In addition, the figures for the selectivity ratio in [1], in series [4] and in series [5] were 27, 170 and 2.6, respectively. The CC50 at 48 h in [3] was 16.7 µM. Besides, the CC50 at 72 h in series [6] was determined as 35.2 µM.

`CCOC(=O)c1sc2cc(Oc3ccnc(C(=O)NC)c3)ccc2c1C`: the pEC50 is 6.54 in the series with rhinovirus A21, 6.47 in [2], 7.03 in the series with Poliovirus 3 and 5.77 in the series on rhinovirus B14. Also, the selectivity ratio was 150 in series [1], above 1100 in [7], 180 in series [4] and 30 in [5]. Further, the CC50 at 48 h in [3] was above 100 µM. For the same compound, the CC50 at 72 h in series [6] was 50.9 µM.

As to `CCOC(=O)c1cc2ccc(OC)cc2s1`, the pEC50 was below 4.15 in the series with rhinovirus A21, 5.29 in [2], 4.88 in the series on Poliovirus 3 and below 4.15 in the series with rhinovirus B14. For the same compound, the selectivity ratio in series [1] turned out to be 14; in [7], 3.4. The CC50 at 48 h in series [3] is 44.4 µM. The CC50 at 72 h in [6] was determined as 70.9 µM.

Turning to `CCC(C)OC(=O)c1ccc2ccc(Oc3ccnc(C(=O)NC)c3)cc2c1` (stereo not drawn), the pEC50 is 6.39 in the series on rhinovirus A21, 7.89 in [2], 6.46 in the series with Poliovirus 3 and below 4.80 with rhinovirus B14. Besides, the selectivity ratio in series [1] was found to be 1200; in series [7], 26; in series [4], 39. Also, the CC50 at 48 h in [3] amounted to 9 µM. Besides, the half-maximal cytotoxic concentration (CC50) at 72 h in [6] came to 16 µM.

`CCOC(=O)c1ccc2ccc(Oc3ccnc(C(=O)NC)c3)cc2c1`: the pEC50 in the series on rhinovirus A21 is 6.57; in series [2], 7.32; with Poliovirus 3, 8.02; with rhinovirus B14 it was 5.68. In addition, the selectivity ratio worked out at 430 in series [1], 1400 in series [7], 77 in series [4] and 9.9 in series [5]. For the same compound, in series [3], the CC50 at 48 h amounted to 13.2 µM. For the same compound, the half-maximal cytotoxic concentration (CC50) at 72 h in series [6] came to 20.8 µM.

On to `CCOC(=O)c1ccc2cc(Oc3ccnc(C(=O)NC)c3)ccc2c1`, for which the pEC50 was 7.04 with rhinovirus A21, 8.46 in series [2], 6.39 with Poliovirus 3 and 5.68 with rhinovirus B14. Further, the selectivity ratio in [1] is 10000; in series [7], 83; in series [4], 390; in series [5] it was 17. The CC50 at 48 h in series [3] worked out at 34.1 µM. The CC50 at 72 h in series [6] was found to be 35.3 µM.

For the compound `CNC(=O)c1cc(Oc2ccc3ccc(C(=O)Oc4ccccc4)cc3c2)ccn1`, the pEC50 with rhinovirus A21 is below 4.00; in series [2], 5.08; with Poliovirus 3 it was 4.22; in the series with rhinovirus B14, below 4.00. Further, the selectivity ratio was above 12 in series [1] and above 1.7 in series [7]. Further, the CC50 at 48 h in series [3] is above 100 µM. The CC50 at 72 h in [6] is above 100 µM.

With `CCOC(=O)c1sc2cc(Oc3cccc(C(=O)NC)c3)ccc2c1C`, the pEC50 is 7.07 with rhinovirus A21, 6.82 in series [2], 6.42 in the series with Poliovirus 3 and 5.47 in the series with rhinovirus B14. In addition, the selectivity ratio is 34 in [1], 20 in [7], 60 in [4] and 1.5 in series [5]. In addition, the CC50 at 48 h in [3] was 7.7 µM. Further, in [6], the CC50 at 72 h worked out at 5.1 µM.

In the case of `CNC(=O)c1cc(Oc2ccc3c(C)c(C(=O)OCC(C)C)sc3c2)ccn1`, the pEC50 was 5.82 with rhinovirus A21, 6.42 in [2], 5.70 in the series with Poliovirus 3 and 5.00 with rhinovirus B14. Moreover, the selectivity ratio in series [1] was 96; in series [7] it was 14; in [4], 24; in series [5], 3.6. Further, in series [3], the CC50 at 48 h came out at 28.2 µM. Moreover, in series [6], the cytotoxic concentration (CC50) at 72 h is 36.6 µM.

Regarding `CNC(=O)c1cc(Oc2ccc3cc(C(=O)OC(C)C)sc3c2)ccn1`, the pEC50 in the series on rhinovirus A21 was 5.82; in series [2], 7.89; in the series on Poliovirus 3, 5.19; in the series with rhinovirus B14 it was 5.77. For the same compound, the selectivity ratio in series [1] is 3500; in series [7], 7; in [4] it was 31; in [5], 27. In addition, the CC50 at 48 h in series [3] was found to be 45 µM. Also, the CC50 at 72 h in series [6] is 45.7 µM.

For the compound `CNC(=O)c1cc(Oc2ccc3ccc(C(=O)OC)cc3c2)ccn1`, the pEC50 is 5.70 in the series with rhinovirus A21, 5.80 in [2], 7.36 in the series with Poliovirus 3 and 4.96 in the series on rhinovirus B14. In addition, the selectivity ratio was 33 in [1], 770 in series [7], 27 in series [4] and 4.9 in series [5]. The CC50 at 48 h in series [3] amounted to 33.8 µM. Besides, in series [6], the 50% cytotoxic concentration (CC50) at 72 h amounted to 53.5 µM.

Consider `CNC(=O)c1cc(Oc2ccc3c(C)c(C(=O)OC(C)C)[nH]c3c2)ccn1`, for which the pEC50 in the series on rhinovirus A21 was 5.60; in series [2], 5.72; with Poliovirus 3, 7.14; with rhinovirus B14, below 4.84. For the same compound, the selectivity ratio was 7.7 in series [1], 120 in series [7] and 5.8 in [4]. In addition, in series [3], the CC50 at 48 h is 8.4 µM. The cytotoxic concentration (CC50) at 72 h in series [6] was 14.6 µM.

In the case of `CCOC(=O)c1cc2cc(Oc3ccnc(C(=O)NC)c3)ccc2cc1O`, the pEC50 was 6.39 with rhinovirus A21, 6.54 in series [2], 6.74 with Poliovirus 3 and below 4.00 in the series on rhinovirus B14. The selectivity ratio is above 340 in series [1], above 560 in series [7] and above 240 in [4]. In addition, the CC50 at 48 h in [3] was above 100 µM. The CC50 at 72 h in series [6] is above 100 µM.

Take `CCOC(=O)c1cc2ccc(Oc3ccccc3)cc2s1`: the pEC50 was 4.29 in the series on rhinovirus A21, 5.55 in series [2], below 4.05 in the series with Poliovirus 3 and 4.16 in the series on rhinovirus B14. In addition, the selectivity ratio is above 36 in series [1], above 2 in [4] and above 1.5 in series [5]. Also, the 50% cytotoxic concentration (CC50) at 48 h in series [3] came out at 90.1 µM. In addition, in series [6], the cytotoxic concentration (CC50) at 72 h was above 100 µM.

For `COc1ccc(OCc2ccc(COc3c(Cl)cccc3Cl)cc2)c(Cl)c1`, the pEC50 in the series on rhinovirus A21 is 5.70; in [2], 6.60; in the series with Poliovirus 3, 7.10; with rhinovirus B14, below 4.00. The selectivity ratio was above 400 in [1], 200 in series [7] and above 50 in [4]. The CC50 at 48 h in series [3] is 16 µM. Besides, the CC50 at 72 h in [6] is above 100 µM.

Consider `CCOC(=O)c1sc2cc(O)ccc2c1C`, for which the negative-log EC50 (pEC50) in the series with rhinovirus A21 is below 4.09; in [2], below 4.09; with Poliovirus 3 it was 5.03; in the series on rhinovirus B14, below 4.09. The CC50 at 48 h in series [3] turned out to be 46.6 µM. For the same compound, in series [7], the selectivity ratio came out at 5. Also, the CC50 at 72 h in series [6] stood at 82 µM.

Take `CNC(=O)c1cc(Oc2ccc3c(C)c(C(=O)OCc4ccccc4)sc3c2)ccn1`: the pEC50 in the series on rhinovirus A21 is 6.26; in series [2] it was 5.85; with Poliovirus 3, 6.47; with rhinovirus B14 it was below 4.73. Further, the results for the selectivity ratio in [1], in series [7] and in series [4] were 13, 53 and 34, respectively. Also, the CC50 at 48 h in [3] turned out to be 18.1 µM. Besides, the CC50 at 72 h in series [6] worked out at 18.8 µM.

As to `CCOC(=O)c1sc2cc(Oc3ccnc(C(=O)NC)c3)ccc2c1Cl`, the negative-log EC50 (pEC50) in the series on rhinovirus A21 was 5.77; in series [2], 5.57; in the series with Poliovirus 3, below 4.34; with rhinovirus B14 it was 4.93. The selectivity ratio was 17 in series [1], 28 in series [4] and 4 in series [5]. Besides, the CC50 at 48 h in [3] was 45.6 µM. In series [6], the CC50 at 72 h amounted to 46.9 µM.

For the compound `CCOC(=O)c1sc2cc(OC)ccc2c1C`, the pEC50 is below 4.00 in the series on rhinovirus A21, 5.42 in series [2], 5.74 in the series with Poliovirus 3 and below 4.00 in the series with rhinovirus B14. Further, the selectivity ratio was above 26 in series [1] and above 56 in series [7]. Besides, the CC50 at 48 h in series [3] was above 100 µM. Besides, in [6], the CC50 at 72 h is above 100 µM.

In general, pEC50 refers to −log10 of the EC50, conventionally taken in molar units. In general, CC50 refers to the concentration at which the toxic effect on the cells reaches its halfway point.

The values are drawn from ChEMBL document CHEMBL4011621, “A Novel Series of Highly Potent Small Molecule Inhibitors of Rhinovirus Replication” (J Med Chem, 2017).
